Assay results from ChEMBL document CHEMBL1938234, “Cytotoxic and antimalarial azaphilones from Chaetomium longirostre” (J Nat Prod, 2011).

Columns and labels:
MCF7 = assay: Cytotoxicity against human MCF7 cells by SRB assay; format: functional, cell-based
KB = assay: Cytotoxicity against human KB cells by SRB assay; format: functional, cell-based
NCI-H187 = assay: Cytotoxicity against human NCI-H187 cells by SRB assay; format: functional, cell-based
Plasmodium falciparum = assay: Antimalarial activity against multidrug-resistant Plasmodium falciparum K1 assessed as inhibition of [3H]-hypoxanthine incorporation; format: functional, organism-based
Summary of the method: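 In vitro culture of the K1 multidrug-resistant P. falciparum strain followed the Trager–Jensen method. Activity was scored by the Desjardins microculture radioisotope technique, reading [3H]-hypoxanthine uptake by the parasites. IC50 was taken as the concentration giving 50% reduction in parasite growth. Dihydroartemisinin served as the reference standard.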

[1] = Plasmodium falciparum, K1, read-out: IC50
[2] = Homo sapiens, NCI-H187, read-out: IC50
[3] = Homo sapiens, MCF7, read-out: IC50

CCC(C)CC(C)/C=C(C)/C=C/C(=O)[C@H]1C(=O)O[C@@]2(C)C(=O)C=C3C=C([C@H]4C(=O)C=CC[C@@H]4C)OC=C3[C@@H]12 (some centres not stated) [LONGIROSTRERONE C]
IC50 (MCF7; mcf7): Not Active
IC50 (KB): 230 nM
IC50 (NCI-H187; nci-h187): Not Active
IC50 (Plasmodium falciparum; [1]): 620 nM

Cc1c2ccncc2c(C)c2c1[nH]c1ccccc12 [ELLIPTECINE]
IC50 (KB): 1250 nM
IC50 (NCI-H187; [2]): 1820 nM

COc1cccc2c1C(=O)c1c(O)c3c(c(O)c1C2=O)C[C@@](O)(C(=O)CO)C[C@@H]3O[C@H]1C[C@H](N)[C@H](O)[C@H](C)O1 [DOXORUBICIN]
IC50 (MCF7; [3]): 2290 nM
IC50 (KB): 330 nM
IC50 (NCI-H187; [2]): 110 nM

CCC(C)CC(C)/C=C(C)/C=C/C(=O)C1=C2C3=COC([C@H]4C(=O)C[C@H](O)C[C@@H]4C)=CC3=CC(=O)[C@@]2(C)OC1=O (some centres not stated) [LONGIROSTRERONE D]
IC50 (MCF7; [3]): 38200 nM
IC50 (KB): 6380 nM
IC50 (NCI-H187; [2]): 18400 nM
IC50 (Plasmodium falciparum): Not Active

CCC(C)CC(C)/C=C(C)/C=C/C(=O)C[C@H]1C2=COC([C@H]3C(=O)C[C@H](O)C[C@@H]3C)=CC2=CC(=O)[C@]1(C)O (some centres not stated) [LONGIROSTRERONEB]
IC50 (MCF7; mcf7): Not Active
IC50 (KB): 1520 nM
IC50 (NCI-H187; nci-h187): Not Active
IC50 (Plasmodium falciparum; [1]): 3730 nM

C[C@H]1[C@@H](O)O[C@@H]2O[C@@]3(C)CC[C@H]4[C@H](C)CC[C@@H]1[C@@]24OO3 [ARTENIMOL]
IC50 (Plasmodium falciparum; [1]): 4 nM

CCC(C)CC(C)/C=C(C)/C=C/C(=O)[C@H]1C(=O)O[C@@]2(C)C(=O)C=C3C=C([C@H]4C(=O)C[C@H](O)C[C@@H]4C)OC=C3[C@@H]12 (some centres not stated) [LONGIROSTRERONEA]
IC50 (MCF7; [3]): 240 nM
IC50 (KB): 1040 nM
IC50 (NCI-H187; [2]): 3080 nM
IC50 (Plasmodium falciparum; [1]): 630 nM
